Screening data: PubChem, Broad Institute
Vif inh: blocks HIV Vif function | 340,000 tested, 0.35% active | AID 602346 | HEK293T cells, Vif self-association by quenched fluorescence, imaging, 24 h | inhibition, % at 7.49 µM; in the data active means inhibition above about 50%, passing the limit was not always enough
SR-BI DiI-HDL act: activators of SR-BI mediated HDL lipid uptake | CHO ldlA[mSR-BI] cells, DiI-HDL uptake fluorescence, 3 h; 100 = double the neutral-control signal | activation, % at 12.5 µM | 320,000 tested, 0.096% active | AID 504775;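 active means mean replicate activation of at least 60% and every replicate at or above 60%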;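 further: 0% = median plate neutral-control signal and 100% = twice that signal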
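System: LDL receptor-deficient CHO ldlA cells overexpressing murine SR-BI | Timing: 3 h uptake period with compound, 37 °C | Medium: HEPES-buffered (25 mM, pH 7.4) F12 plus 0.5% BSA | Dosing: Single-point compound dose | Signal: Bottom-read fluorescence, 550/595 nm | Read-out: Retained DiI signal reflecting DiI-HDL uptake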
C2C12 statin: suppressors of simvastatin-induced myotoxicity in C2C12 myotubes. ATP luminescence, 48 h; scaled: DMSO 0, geranylgeraniol control 100. rescue of ATP level, % at 7.49 µM. 330,000 tested, 0.78% active;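 active means mean ATP rescue above about 67%, or every replicate alone reaching that limit, limit read from the data, passing the limit was not always enough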;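 further: myotubes were challenged with 10 µM simvastatin during compound exposure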
SR-BI DiI inh: mouse SR-BI HDL lipid transfer inhibition. Q61009. ldlA[mSR-BI] CHO cells, DiI-HDL uptake fluorescence, 3 h. inhibition, % at 12.5 µM. 320,000 tested, 0.96% active;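 active means mean replicate inhibition of at least 70% and a set share of replicates each scoring 70 or more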;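 further: 0% = median of neutral control wells and 100% = median of positive control wells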
Target sequence (Q61009 whole entry, looked up): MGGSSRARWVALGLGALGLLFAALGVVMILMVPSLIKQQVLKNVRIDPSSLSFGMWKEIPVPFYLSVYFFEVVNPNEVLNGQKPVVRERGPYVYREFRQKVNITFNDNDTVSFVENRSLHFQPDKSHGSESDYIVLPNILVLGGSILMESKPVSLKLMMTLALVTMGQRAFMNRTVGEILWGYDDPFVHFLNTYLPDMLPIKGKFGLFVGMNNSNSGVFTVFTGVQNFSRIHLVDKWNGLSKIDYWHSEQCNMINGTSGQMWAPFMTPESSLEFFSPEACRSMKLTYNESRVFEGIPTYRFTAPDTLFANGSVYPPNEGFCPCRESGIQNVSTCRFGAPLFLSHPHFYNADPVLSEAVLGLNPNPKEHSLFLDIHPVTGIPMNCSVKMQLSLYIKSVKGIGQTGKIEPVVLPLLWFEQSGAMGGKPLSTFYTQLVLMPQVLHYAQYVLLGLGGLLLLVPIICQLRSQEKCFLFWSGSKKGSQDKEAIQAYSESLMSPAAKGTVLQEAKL
Starred values were filed as active, the others as inactive; nt = not tested or not shown. Most compounds without a hit are left out; they make up all but 1.7% or so of the library.

SMILES | Vif inh | SR-BI DiI-HDL act | C2C12 statin | SR-BI DiI inh
CCOc1ccc2ncc(S(=O)(=O)c3ccccc3)c(N3CCN(c4ccccc4)CC3)c2c1 | -10 | nt | 18 | nt
CCN(CCCNC(=O)C1CCC(=O)N1Cc1ccccc1Cl)c1cccc(C)c1 (configuration not stated) | -2 | -11 | -13 | 11
CNC[C@@H]1OCCCC[C@H](C)Oc2ccc(NS(=O)(=O)c3ccc(Cl)cc3)cc2C(=O)N([C@H](C)CO)C[C@@H]1C | nt | nt | 12 | nt
O=C(N/N=C/c1cc([N+](=O)[O-])ccc1O)c1cccc2cc[nH]c12 | 13 | -144 | nt | 144*
COc1cc(/C=N/n2c(-c3ccc4c(c3)NC(=O)CO4)csc2=Nc2cccc(C)c2)ccc1O | 34 | -83 | 12 | 83*
Cc1cccc(S(=O)(=O)N2C[C@@H]3[C@H](c4ccccc42)[C@H](CO)N3C(=O)C2CC2)c1 | nt | nt | 6 | nt
CCNC(=O)C[C@H]1CC[C@@H]2[C@@H](COc3ccc(NC(=O)Nc4cccc(C)c4)cc3C(=O)N2C)O1 | nt | nt | 13 | nt
O=C(c1ccc(F)cc1)N1CCC(N2CCCCCC2)CC1 | -4 | -11 | 145* | 11
CCNC(=O)C[C@@H]1CC[C@H]2[C@@H](COc3ccc(NC(=O)Nc4cccc(Cl)c4)cc3C(=O)N2C)O1 | nt | nt | -36 | nt
CO[C@H]1CN(C)C(=O)c2cc(NS(=O)(=O)c3ccccc3)ccc2OC[C@@H](C)N(Cc2cccnc2)C[C@H]1C | nt | nt | 0 | nt
CO[C@@H](CN(C)S(=O)(=O)c1ccc(Cl)cc1)[C@H](C)CN(C(=O)Nc1ccccc1F)[C@H](C)CO | nt | nt | 14 | nt
CCN(CC)S(=O)(=O)c1cccc(NC(=O)c2ccc(C#N)cc2)c1 | 1 | -77 | -2 | 77*
C[C@@H]1CN([C@H](C)CO)C(=O)c2cc(NS(=O)(=O)c3ccc(Cl)cc3)ccc2O[C@@H]1CN(C)Cc1ccc(C(=O)Nc2ccccc2N)cc1 | nt | nt | 97* | nt
CC(=O)N1CC=C2C(C#N)=C(N)C(C#N)(C#N)C(CCc3ccccc3)C2C1 (configuration not stated) | 2 | 3 | 0 | -3
C[C@H](CO)N1C[C@H](C)[C@H](CN(C)S(=O)(=O)c2ccccc2)Oc2ccc(NC(=O)CCC(F)(F)F)cc2CC1=O | nt | nt | -30 | nt
Cc1ccc(C(=O)N/N=C\c2sccc2C)cn1 | nt | 3 | nt | -3
Cc1nc(NC(=O)/C=C/c2ccccc2)sc1C(=O)NCCO | 12 | -45 | 9 | 45
C[C@H]1CCCCO[C@@H](CN(C)C(=O)Cc2ccccc2)[C@@H](C)CN([C@@H](C)CO)C(=O)c2cc(NC(=O)Cc3ccccc3)ccc2O1 | nt | nt | 34 | nt
CC(=O)c1ccc(OC(=O)C(CCS(C)(=O)=O)N2C(=O)c3ccccc3C2=O)cc1 (configuration not stated) | 81* | 13 | 18 | -13
C[C@@H]1CN([C@H](C)CO)C(=O)c2cccc(NS(=O)(=O)c3ccc(F)cc3)c2O[C@@H]1CN(C)C(=O)Nc1cccc2ccccc12 | nt | nt | 42 | nt
CCCn1c(SCC(=O)Nc2nc(C)c(C(=O)OC)s2)nnc1C(C)C | -5 | 5 | 2 | -5
Nc1nc(-c2ccc(Cl)cc2)cc(C(F)(F)F)n1 | nt | -13 | 24 | 13
COCCNC(=O)C[C@H]1CC[C@@H]2[C@H](COc3ccc(NC(=O)c4cc(C)on4)cc3C(=O)N2C)O1 | nt | nt | -13 | nt
CO[C@@H]1CN(C)C(=O)c2cc(NC(C)=O)ccc2OC[C@H](C)N(Cc2nccs2)C[C@@H]1C | nt | nt | 3 | nt
C[C@H](CO)N1C[C@H](C)[C@H](CN(C)Cc2ccccn2)Oc2ncc(C#CC(C)(C)O)cc2C1=O | nt | nt | 22 | nt
SMILES | Vif inh | SR-BI DiI-HDL act | C2C12 statin | SR-BI DiI inh
Cc1c(-c2ccccc2)nc2ccccc2c1C(=O)Oc1ccc([N+](=O)[O-])cc1 | -1 | -88 | 7 | 88*
C[C@H]1CN([C@@H](C)CO)C(=O)Cc2cc(NC(=O)CCCCCC(=O)Nc3ccccc3N)ccc2O[C@@H]1CN(C)Cc1ccc(Cl)c(Cl)c1 | nt | nt | 124* | nt
COc1ccc(-c2cc(C(=O)Nc3ccc4c(c3)OCO4)no2)cc1 | 53* | 15 | 2 | -15
Cc1cccc(C)c1OCC(=O)Nc1oc(-c2ccccc2)c(-c2ccccc2)c1C#N | -3 | -82 | 0 | 82*
COc1ccc(OCC(=O)N2CCN(c3nnc(-c4ccccc4)c4ccccc34)CC2)cc1 | -11 | -56 | nt | 56
CCNC(=O)Cn1cc(C#N)c2ccccc21 | -4 | -1 | 93* | 1
CCCCSc1nc(C)cc(SCC(=O)N/N=C/c2cccc(OC)c2O)n1 | -16 | -17 | 126* | 17
C/C(=N/NS(=O)(=O)c1ccc(Br)cc1)c1ccc(NC(=O)c2ccc(C)o2)cc1 | 10 | -1 | 76* | 1
COC(=O)c1[nH]c2ccc(C)cc2c1NC(=O)Nc1ccccc1OC | 2 | -80 | -10 | 80*
Cc1ccc(S(=O)(=O)N[C@@H]2C=C[C@@H](CC(=O)N3CCC(Cc4ccccc4)CC3)O[C@H]2CO)cc1 | nt | nt | 49 | nt
CCOc1ccc(C(C)=O)cc1COC(=O)c1cc([N+](=O)[O-])ccc1N1CCOCC1 | 71* | -64 | -14 | 64
COc1ccc(Nc2nc(-c3cccs3)nc3ccccc23)c(OC)c1 | 0 | -77 | 4 | 77*
CO[C@@H]1CN(C)C(=O)c2ccc(NS(C)(=O)=O)cc2OC[C@@H](C)N(C(=O)C2CCOCC2)C[C@H]1C | nt | nt | -7 | nt
COc1ccc(C(NC(=O)CNC(C)=O)C(=O)Nc2ccc3c(c2)OCCO3)cc1 (configuration not stated) | 51* | 38 | nt | -38
CC(C)C(=O)N=C1SC2CS(=O)(=O)CC2N1Cc1ccc(Cl)cc1 (configuration not stated) | 3 | 15 | nt | -15
Cc1ccc(-c2cnc3c(c2)C(=O)N([C@H](C)CO)C[C@H](C)[C@H](CN(C)C(=O)c2cccc(F)c2)O3)cc1 | nt | nt | 1 | nt
O=C(COc1ccccc1)N1CCN(c2nnc(-c3ccccc3)c3ccccc23)CC1 | -12 | -35 | 79* | 35
C=C(C)Cn1c(CCCNC(=O)C(C)(C)C)nc2ccccc21 | 10 | 0 | 154* | 0
CNC(=O)C[C@H]1CC[C@H]2[C@@H](COc3ccc(NC(=O)c4ccccc4Cl)cc3C(=O)N2C)O1 | nt | nt | 4 | nt
O=C(NC(=S)Nc1nc(-c2ccc(Br)cc2)cs1)c1cccnc1 | 36 | -10 | 254* | 10
Cc1ccc(-c2cnc3c(c2)C(=O)N([C@H](C)CO)C[C@@H](C)[C@@H](CN(C)CC2CCCC2)O3)cc1 | nt | nt | 3 | nt
c1ccc(-c2csc3nnc(SCc4ccc5c(c4)OCCO5)n23)cc1 | 12 | 1 | 157* | -1
CCOCCCNC(=O)C(c1ccc(Cl)cc1)N(Cc1ccc2c(c1)OCO2)C(=O)CNC(C)=O (configuration not stated) | -2 | 8 | nt | -8
CSc1nsc(/C=C/Nc2ccc(O)cc2C)c1C#N | 7 | -81 | -1 | 81*
CCOC(=O)CNC=C(C(=O)OCC)C(=O)OCC | 7 | 23 | 25 | -23
SMILES | Vif inh | SR-BI DiI-HDL act | C2C12 statin | SR-BI DiI inh
COc1ccc(N2COC3c4cccc5cccc(c45)C32)cc1 (configuration not stated) | 0 | -22 | 88* | 22
CC1(c2ccccc2)CC(C)(C)N2C(=O)C3(C(C#N)=C(N)Oc4cc(O)ccc43)c3cccc1c32 (configuration not stated) | 1 | 26 | 87* | -26
COCCn1c(=NC(=O)/C=C/c2cccs2)sc2cc(NC(C)=O)ccc21 | 1 | -72 | nt | 72*
CN(C)C(CNC(=O)NC1CCCCC1)c1cccnc1 (configuration not stated) | -3 | -6 | 107* | 6
COC(=O)NC(=C(Cl)Cl)S(=O)(=O)c1ccccc1 | 12 | 73* | 147* | -73
COc1ccc(C(=O)NCc2cccnc2)cc1Br | 5 | 10 | 9 | -10
CCOC(=O)c1ccc(NC(=O)c2ccc(OC(C)C)c(OC)c2)cc1 | -5 | -92 | nt | 92*
